# Source: PubChem BioAssay (several laboratories)
# MrgX1 agonist: activates human MrgX1 receptor signaling; actives 0.44% (n = 310,000); Q96LB2; MrgX1-HEK293 cells, Fluo-4 calcium fluorescence, agonist mode; stronger effect = higher value; B-score at 10 µM;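 active means calcium response B-score plate-corrected fluorescence ratio at least 3 library SD, with starting fluorescence B-score inside 5 SD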
#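 Test system: HEK293 cells stably expressing human MrgX1 receptor; Input: fifteen thousand cells per well; Dosing: compound delivered in addition one of three; Schedule: overnight seeding, then 1 h dark dye loading; Technique: Fluo-4 NW calcium fluorescence; Measure: B-scored fluorescence response ratio; Controls: positive and negative controls per plate.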
# PHOSPHO1 block: PHOSPHO1 (human) inhibition; actives 1.1% (n = 290,000); Q8TCT1; inhibition, % at 13.3 µM; recombinant PHOSPHO1, absorbance phosphatase assay; in the data active means inhibition above about 60%
# Target sequence (Q8TCT1 whole entry, looked up): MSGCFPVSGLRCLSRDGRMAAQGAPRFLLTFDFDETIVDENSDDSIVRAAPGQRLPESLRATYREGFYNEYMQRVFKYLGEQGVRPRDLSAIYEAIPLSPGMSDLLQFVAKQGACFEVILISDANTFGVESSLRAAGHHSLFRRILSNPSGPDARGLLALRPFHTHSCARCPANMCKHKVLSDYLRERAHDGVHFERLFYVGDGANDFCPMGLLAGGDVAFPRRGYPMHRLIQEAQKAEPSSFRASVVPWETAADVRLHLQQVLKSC
# MrgX1 PAM: human MrgX1 positive allosteric modulation, primary screen; Q96LB2; MrgX1-HEK293, Fluo-4 calcium flux, FDSS; stronger effect = higher value; B-score at 10 µM; actives 0.63% (n = 310,000); AID 588675;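 active means plate-corrected calcium response at least 3 library SD above typical, normal starting fluorescence, not activating the receptor alone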;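 further: compound read alongside a low EC10 to EC30 dose of BAM8-22 agonist; peak minus trough fluorescence over baseline measured at the second addition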
# RGS4 pot: RGS4 potentiation or activation; HEK293 M3R/inducible RGS4, carbachol calcium flux Fluo4; stronger effect = lower value; B-score at 10 µM; actives 0.92% (n = 310,000);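 active means B-score of the integrated calcium signal more than 4 SD below the library mean, with starting fluorescence not abnormally high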;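 further: negative B-score means reduced calcium response which marks RGS4 activation or potentiation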
#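 Material: Inducible-RGS4 HEK293 cells carrying M3 receptor; also added: carbachol at ECmax as muscarinic agonist stimulus; incubation: compound preincubation 20 min at room temperature before agonist; signal: Fluo4-AM (2 µM) calcium-flux fluorescence, kinetic read; measure: integrated calcium ratio converted to B score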
# RGS4 inh: inhibitors of human RGS4. P49798. HEK293 M3R/RGS4 inducible, Fluo-4 calcium flux; stronger effect = higher value; triggered by carbachol at its EC20. B-score at 10 µM. actives 0.45% (n = 310,000). AID 463165;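 active means B-score, a plate-corrected calcium signal, over three deviations above library mean, with baseline fluorescence within five deviations of library mean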;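 further: RGS4 expression induced by doxycycline in cells with stable M3 receptor; B-score is computed from the integrated fluorescence ratio over baseline after carbachol; higher B-score means a larger calcium signal and so more RGS4 inhibition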
# MrgX1 antag: blocks BAM8-22 activation of human MrgX1 receptor | AID 588676 | MRGX1-HEK293 calcium flux, Fluo-4, BAM8-22 antagonism; stronger effect = lower value | Q96LB2 | actives 1.3% (n = 310,000) | B-score at 10 µM;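 active means calcium-response B-score plate-corrected more than 3 library SD below zero, starting fluorescence within 5 deviations, no agonist response on first addition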;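 further: peak minus trough fluorescence over baseline after final BAM8-22 challenge near maximal dose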
# An asterisk follows results filed as active; i = inactive; x = not tested or not shown; ! = not confirmed by another sample. The list is not random: actives were taken first. Their share in the collection is about 4.5%.
SMILES,MrgX1 agonist,PHOSPHO1 block,MrgX1 PAM,RGS4 pot,RGS4 inh,MrgX1 antag
O=C(OCC(=O)N1CCOCC1)c1cc(F)c(F)cc1Cl,i,13,i,i,i,i
CCOc1ccc(CC(=O)NNC(=S)Nc2ccccc2)cc1Br,i,87*,i,i,i,i
O=C(CCc1ccc(O)c(O)c1)NNC(=S)Nc1ccc(Br)cc1Cl,i,-35,i,i,i,i
CCN(CC)c1ccc(SS(=O)(=O)O)cc1,i,106*!,i,i,i,i
O=C(COC(=O)CCc1ccc(S(=O)(=O)N2CCOCC2)cc1)NC1CCCCCC1,i,1,i,i,i,i
O=C(NC1CCN(Cc2ccccc2)CC1)c1ccccc1OCc1ccccc1Cl,i,14,10*,i,i,i
Cc1cc2c([nH]c3ccccc32)c2c1OC(C)(C)C=C2,i,27,i,i,i,i
CC1(C)Cc2c(c(N3CCCC3)[nH]c(=S)c2C#N)CO1,i,67*,i,i,i,i
CCn1cc(S(=O)(=O)Nc2cc(F)ccc2C)cn1,i,8,i,i,i,i
COc1ccc(S(=O)(=O)Nc2ccc(-c3ccc4nncn4n3)cc2)c(OC)c1,i,x,i,i,i,i
CCOC(=O)c1c(S(=O)(=O)NCC(=O)Nc2ccccc2)c(C)n(C)c1C,i,18,i,i,i,i
Cc1ccc(-n2c(SCc3cc(=O)n4ccsc4n3)nnc2-c2cccnc2)c(C)c1,i,61*,i,i,i,i
COc1ccc(CC(=O)NNC(=S)Nc2ccccc2)cc1Br,i,93*,i,i,i,i
N#Cc1c(N)sc2c1CCCCCC2,i,80*,i,i,i,i
O=C(CSc1n[nH]c(-c2ccncc2)n1)NC1CCS(=O)(=O)C1 (stereo not drawn),i,98*,i,i,i,i
CC1(C)Oc2ccc3ccc(=O)oc3c2/C(=C/O)C1=O,i,-16,i,i,i,i
CN1CCN(c2nnc(-c3ccc(F)cc3)c3ccccc23)CC1,i,31,i,i,i,i
O=S(=O)(c1cccc(Br)c1)N1CCN(C(=S)NCC2CCCO2)CC1 (stereo not drawn),i,x,i,i,i,i
CN(C)c1ccc(/C=C/C(=O)c2cccnc2)cc1,i,60*,i,i,i,i
O=C(CN(Cc1ccc(Cl)cc1)C(=O)c1csnn1)NCc1ccccc1,i,22,i,i,i,i
Cn1c(=O)c2[nH]c(N3CCCCC3)nc2n(C)c1=O,i,34,i,i,i,i
CC1(C)CC(=O)C2=C(C1)OC1=C(C(=O)CC(C)(C)C1)C2c1ccc(O)c([N+](=O)[O-])c1,i,-16,i,i,i,i
Cc1ccc(COn2c(-c3ccc(Cl)cc3Cl)nc3ncccc32)cc1,i,-1,i,-8.7*,i,i
COc1cc(CN(C)Cc2ccccc2)cc(OC)c1O,i,30,i,i,i,i
Cc1ccc2nc(/C(C#N)=C/c3ccc(O)c(O)c3)[nH]c2c1,35*,x,i,i,i,i
CCn1c(-c2ccc(N)cc2)nc2ccccc21,i,-3,i,i,i,i
CCN(CC)C(=O)Oc1ccc2ccccc2c1Cl,i,-8,i,i,i,i
N#C/C(=N\Nc1cccc(C(F)(F)F)c1)C(=O)c1csc(-c2cccnc2)n1,i,17,i,i,i,-5.7*
O=C(O)c1cc(-c2ccc(-c3c(-c4ccc5c(c4)OCO5)noc3-c3ccsc3)cc2)nc2ccccc12,i,-7,i,-11*,i,i
